Results collected from several papers.
Lines come from different studies, so protocols differ.
Target: Tyrosine-protein kinase Lck (LCK, Homo sapiens, UniProt P06239)

CNC(=O)[C@@H]1CC[C@@H](n2c(-c3ccc4cnccc4c3)nc3ccc(C(=O)NCc4cccc(C(N)=O)c4)cc32)C1  remaining binding (binding; competition with immobilised ligand; 1 µM): 94%
F[C@@H]1CCN(c2nccc(-c3cnn4ncccc34)n2)C1  remaining binding (binding; 1 µM): 100%
CN([C@@H]1CCc2c(CC(=O)O)c3cc(S(C)(=O)=O)ccc3n2C1)S(=O)(=O)c1ccc(F)cc1  remaining binding (cell-free assay; competition with immobilised ligand; 1 µM): 100%
CN(CCCC(F)(F)F)c1nccc(-c2cnn3ncccc23)n1  remaining binding (binding; 1 µM): 89%
O=C(c1ccc(Nc2ncc(Cl)c(-c3cc4ccccc4s3)n2)cc1)N1CCC(N2CCCC2)CC1  remaining binding (binding; competition with immobilised ligand; 1 µM): 21%
N#Cc1ccc(Nc2ccc3[nH]c(=O)[nH]c3c2)c(Cl)c1  remaining binding (cell-free assay; competition with immobilised ligand; 1 µM): 100%
CCN1CCN(Cc2ccc(C(=O)Nc3ccc(C)c(Oc4ccc5c(c4)CC(=O)N5)c3)cc2C(F)(F)F)CC1  remaining binding (binding; competition with immobilised ligand; 1 µM): 22%
C[C@H]1CCN(c2nccc(-c3cnn4ncccc34)n2)C1  remaining binding (binding; 1 µM): 98%
O=C(Nc1c[nH]nc1C(=O)NC1CCNCC1)c1cc(F)cc(F)c1  remaining binding (binding; competition with immobilised ligand; 1 µM): 100%
O=C(NCCCN1CCOCC1)c1ccc(Nc2ncc(Cl)c(-c3ccc(Cl)s3)n2)cc1  remaining binding (binding; competition with immobilised ligand; 1 µM): 100%
CNC(=O)c1ccc(Nc2ncc(C(F)(F)F)c(NCc3nccnc3N(C)S(C)(=O)=O)n2)cc1  remaining binding (cell-free assay; competition with immobilised ligand; 0.1 µM): 87%
C[C@@H](c1ccc(-n2cnc3c(N)ncnc32)cc1)N1CCc2nn(C)c(Cc3ccccc3)c2C1=O  remaining binding (binding; competition with immobilised ligand; 0.1 µM): 94%
COc1ccc2cc(OCC3(C(=O)O)CN(C(=O)c4ccc(F)cc4)C3)ccc2c1  remaining binding (cell-free assay; competition with immobilised ligand; 1 µM): 80%
O=C(c1ccc(Nc2ncc(Cl)c(-c3ccc(Cl)s3)n2)cc1)N1CCC(N2CCCC2)CC1  remaining binding (binding; competition with immobilised ligand; 1 µM): 32%
Nc1ncc2c(n1)-c1c([nH]c3ccc(C#CC4CC4)cc13)CCCC2  remaining binding (binding; competition with immobilised ligand; 1 µM): 100%
CCCOc1ccc([C@@H]2[C@@H](C(=O)O)[C@H](c3ccc4c(c3)OCO4)CN2CC(=O)Nc2c(CC)cccc2CC)cc1  remaining binding (cell-free assay; competition with immobilised ligand; 1 µM): 100%
